Assay results as given in ChEMBL document CHEMBL3596125, “Discovery of substituted 1,4-dihydroquinolines as novel promising class of P-glycoprotein inhibitors: First structure-activity relationships and bioanalytical studies” (Bioorg Med Chem Lett, 2015).

Experiments:
[1] = species: Homo sapiens; assay: Inhibition of human P-gp expressed in mouse T-cell lymphoma assessed as ratio of rhodamine 123 uptake in P-gp expressing cells to rhodamine 123 uptake in non P-gp expressing cells at 10 uM by flow cytometric analysis relative to control; type: cell-based
How it was run: (§1)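 Rhodamine 123 uptake is read by flow cytometry in the parental mouse T-lymphoma line and in the colchicine-selected subline expressing human P-gp, with or without inhibitor. Fluorescence in each line is first normalized to the untreated control of that line. The FAR value is then calculated as subline fluorescence divided by parental-line fluorescence.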

[2] = species: Homo sapiens; assay: Inhibition of human P-gp expressed in mouse T-cell lymphoma assessed as ratio of rhodamine 123 uptake in P-gp expressing cells to rhodamine 123 uptake in non P-gp expressing cells at 1 uM by flow cytometric analysis relative to control; type: cell-based; how it was run: as §1
[3] = Cellular uptake in mouse T-cell lymphoma assessed as fluorescence ratio at 100 uM by flow cytometric analysis; type: ADME; details: in vitro
How it was run: (§2)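 Cells are the parental mouse T-lymphoma line and its subline transfected retrovirally with human P-gp, which is maintained under colchicine selection. The fluorescent test compound is added at 50 or 100 µM. Intrinsic compound fluorescence taken up by the cells is read by flow cytometry. The ratio relates the uptake in the P-gp-expressing subline to that in the parental line. Values are means of three determinations.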

[4] = Cytotoxicity against mouse T-cell lymphoma assessed as reduction of cell viability after 24 hrs by MTT assay
How it was run: (§3)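 MTT viability assay, with formazan formation by mitochondrial dehydrogenases as the read-out. Cells are the parental mouse T-lymphoma line or its retrovirally transfected subline expressing human P-gp, which is kept under colchicine. Cells are incubated with varying concentrations of compound for 24 or 48 h. IC50 is derived from the reduction in viability.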

[5] = Cytotoxicity against mouse T-cell lymphoma assessed as reduction of cell viability after 48 hrs by MTT assay; how it was run: as §3
[6] = Cytotoxicity against mouse T-cell lymphoma expressing human P-gp assessed as reduction of cell viability after 24 hrs by MTT assay; type: ADME; how it was run: as §3
[7] = Cytotoxicity against mouse T-cell lymphoma expressing human P-gp assessed as reduction of cell viability after 48 hrs by MTT assay; type: ADME; how it was run: as §3
[8] = species: Homo sapiens; assay: Activity at human P-gp expressed in mouse T-cell lymphoma assessed as fluorescence ratio at 50 uM by flow cytometric analysis; how it was run: as §2
[9] = species: Homo sapiens; assay: Activity at human P-gp expressed in mouse T-cell lymphoma assessed as fluorescence ratio at 100 uM by flow cytometric analysis; how it was run: as §2
[10] = Cellular uptake in mouse T-cell lymphoma assessed as fluorescence ratio at 50 uM by flow cytometric analysis; type: ADME; details: in vitro; how it was run: as §2

Ratio [3] | Ratio [8] | Ratio [9] | Ratio [10] | SMILES | Ratio [1] | Ratio [2] | IC50 [4] | IC50 [5] | IC50 [6] | IC50 [7]
– | – | – | – | CCOC(=O)C1=CN(Cc2ccccc2)c2ccccc2C1c1ccc(OC)cc1 (stereo unspecified) | 5.52 | 1.27 | – | – | – | –
– | – | – | – | COc1ccc(CCN(C)CCCC(C#N)(c2ccc(OC)c(OC)c2)C(C)C)cc1OC (stereo unspecified) | 4.98 | 1.46 | – | – | – | –
– | – | – | – | CCOC(=O)C1=CN(Cc2ccccc2)c2ccccc2C1c1ccccc1 (stereo unspecified) | 2.86 | 0.79 | – | – | – | –
– | – | – | – | CCOC(=O)C1=CN(Cc2ccc(OC)cc2)c2ccccc2C1c1cccc(OC)c1 (stereo unspecified) | 10.3 | 2.03 | – | – | – | –
1.07 | 1.06 | 1.07 | 1.06 | CCOC(=O)C1=CN(Cc2ccccc2)c2ccccc2C1c1ccc(OC)c(OC)c1 (stereo unspecified) | 12.8 | 3.42 | > 160 µM | > 160 µM | > 160 µM | > 160 µM
– | – | – | – | CCOC(=O)C1=CN(Cc2cccc(OC)c2)c2ccccc2C1c1ccc(OC)cc1 (stereo unspecified) | 9.95 | 2.23 | – | – | – | –
– | – | – | – | CCOC(=O)C1=CN(Cc2ccccc2)c2ccccc2C1c1cc(OC)cc(OC)c1 (stereo unspecified) | 10.5 | 2.96 | – | – | – | –
– | – | – | – | CCOC(=O)C1=CN(Cc2cccc(OC)c2)c2ccccc2C1c1cccc(OC)c1 (stereo unspecified) | 9.68 | 2.26 | – | – | – | –
– | – | – | – | CCOC(=O)C1=CN(Cc2ccc(OC)cc2)c2ccccc2C1c1ccc(OC)cc1 (stereo unspecified) | 12.4 | 2.55 | – | – | – | –
0.99 | 1.03 | 0.99 | 1.03 | CCOC(=O)C1=CN(Cc2ccccc2)c2ccccc2C1c1cccc(OC)c1 (stereo unspecified) | 7.43 | 1.55 | > 160 µM | > 160 µM | > 160 µM | > 160 µM
